Test results published in ChEMBL document CHEMBL1127023, “Nonpeptide angiotensin II receptor antagonists. Synthesis and biological activity of benzimidazoles” (J Med Chem, 1993).

Assays:
[1] = In vitro for inhibition of specific binding of [125I]-angiotensin II (0.2 nM) to bovine adrenal cortex
[2] = target: Angiotensin II receptor (Rattus norvegicus) (UniProt P29089+P25095+P35351); assay: In vivo inhibition of angiotensin II (0.1 ug/kg) induced increase in blood pressure in conscious male rat at 3 mg/kg for 3h/7h.; type: functional, organism-based; set-up: dose 3 mg/kg
Method in brief: (§1)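 Conscious male Jcl:Sprague-Dawley rats (300–400 g), femoral artery and vein cannulated under pentobarbital the day before. AII 100 ng/kg iv was given twice as control. Compound was dosed orally as a gum arabic suspension, then AII challenges were repeated. Pressor-response inhibition was read at 3 and 7 h after dosing, from duplicate experiments.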

[3] = test system: Rattus norvegicus; assay: In vivo inhibition of angiotensin II (0.1 ug/kg)-induced increase in blood pressure in conscious male rat at 10 mg/kg for 3h/7h; type: functional
Method in brief: as §1

[4] = test system: Rattus norvegicus; assay: In vivo for inhibition of the Angiotensin II (0.1 ug/kg) induced increase in blood pressure in conscious male rat at 30 mg/kg for 3h/7h; type: functional
Method in brief: as §1

[5] = test system: Rattus norvegicus; assay: In vivo for inhibition of the Angiotensin II (0.1 ug/kg) induced increase in blood pressure in conscious male rat at 10 mg/kg for 0.5h/1h; type: functional
[6] = test system: Rattus norvegicus; assay: In vivo for inhibition of the Angiotensin II (0.1 ug/kg) induced increase in blood pressure in conscious male rat at 100 mg/kg for 3h/7h; type: functional
Method in brief: as §1

[7] = In vitro for inhibition of specific binding of [125I]-angiotensin II (0.02 nM) to bovine adrenal cortex; type: tissue-based, Bos taurus
[8] = test system: Rattus norvegicus; assay: In vivo inhibition of angiotensin II (0.1 ug/kg) induced increase in blood pressure in conscious male rat at 10 mg/kg for 3h/7h; type: functional
Method in brief: as §1

IC50 [1] | SMILES | inhibition [2] | inhibition in vivo at 30 mg/kg [4] | other results
540 nM | CCCCc1nc2cccc(C(=O)NC(C)C)c2n1Cc1ccc(-c2ccccc2-c2nn[nH]n2)cc1 |  |  | 
3400 nM | CCCCc1nc2cccc(C(=O)O)c2n1Cc1ccc(-c2ccccc2-c2nnnn2C)cc1 | 77% |  | 
900 nM | CCCCc1nc2ccccc2n1Cc1ccc(-c2ccccc2-c2nn[nH]n2)cc1 |  | 18% | inhibition in vivo at 10 mg/kg [3]: 13%; inhibition in vivo at 10 mg/kg [5]: 52%
7200 nM | CCCCc1nc2c(C(=O)OC)cccc2n1Cc1ccc(-c2ccccc2-c2nn[nH]n2)cc1 |  | 9% | 
2400 nM | CCCCc1nc2cccc(CN(C)C)c2n1Cc1ccc(-c2ccccc2-c2nn[nH]n2)cc1 | 12% |  | 
1500 nM | CCCCc1nc2cc(Cl)ccc2n1Cc1ccc(-c2ccccc2-c2nn[nH]n2)cc1 |  | -8% | inhibition in vivo at 10 mg/kg [5]: 45%
1200 nM | CCCCOC(=O)c1cccc2nc(CCCC)n(Cc3ccc(-c4ccccc4-c4nn[nH]n4)cc3)c12 | 9% | 78% | 
9000 nM | CCCCc1nc2ccc(C(=O)O)cc2n1Cc1ccc(-c2ccccc2-c2nn[nH]n2)cc1 |  | 9% | 
1100 nM | CCCCc1nc2cccc(O)c2n1Cc1ccc(-c2ccccc2-c2nn[nH]n2)cc1 | 2% | 56% | 
1300 nM | CCCCc1nc2cc(C)cc(C(=O)O)c2n1Cc1ccc(-c2ccccc2-c2nn[nH]n2)cc1 | 80% |  | 
660 nM | CCCCc1nc2cccc(C(=O)O)c2n1Cc1ccc(-c2ccccc2C(=O)O)cc1 | 2% | 46% | 
440 nM | CCCCc1nc2cc(Cl)cc(C(=O)OC)c2n1Cc1ccc(-c2ccccc2-c2nn[nH]n2)cc1 | 57% |  | 
2600 nM | CCCCc1nc2cccc(CC(=O)O)c2n1Cc1ccc(-c2ccccc2-c2nn[nH]n2)cc1 |  |  | 
330 nM | CCCCc1nc2cccc(C)c2n1Cc1ccc(-c2ccccc2-c2nn[nH]n2)cc1 | 8% |  | 
740 nM | CCCCc1nc2cc(C(=O)OC)ccc2n1Cc1ccc(-c2ccccc2-c2nn[nH]n2)cc1 |  |  | inhibition in vivo at 100 mg/kg [6]: -13%
5500 nM | CCCCc1nc2cc(C(=O)O)ccc2n1Cc1ccc(-c2ccccc2-c2nn[nH]n2)cc1 | 7% |  | 
 | CCCCc1nc2ccc(C)c(C(=O)OCC)c2n1Cc1ccc(-c2ccccc2-c2nn[nH]n2)cc1 | 13% | 100% | IC50 [7]: 910 nM

IC50 [1] | SMILES | inhibition [2] | inhibition in vivo at 30 mg/kg [4] | other results
1100 nM | CCCCc1nc2ccccc2n1Cc1ccc(-c2ccccc2C(=O)O)cc1 |  |  | inhibition in vivo at 100 mg/kg [6]: 45%; inhibition in vivo at 10 mg/kg [5]: 20%
550 nM | CCCCc1nc2cccc(C(=O)O)c2n1Cc1ccc(-c2ccccc2-c2nn[nH]n2)cc1 | 91% |  | 
440 nM | CCCCc1nc2ccc(C(=O)OC)cc2n1Cc1ccc(-c2ccccc2-c2nn[nH]n2)cc1 |  | 0% | 
320 nM | CCCCc1nc2cccc(C(=O)OC)c2n1Cc1ccc(-c2ccccc2-c2nn[nH]n2)cc1 | 78% |  | 
450 nM | CCCCc1nc2cccc(CO)c2n1Cc1ccc(-c2ccccc2-c2nn[nH]n2)cc1 | 16% | 41% | 
 | CCCCc1nc2c(C(N)=O)cccc2n1Cc1ccc(-c2ccccc2-c2nn[nH]n2)cc1 |  | 28% | 
2800 nM | CCCCc1nc2cccc(OC)c2n1Cc1ccc(-c2ccccc2-c2nn[nH]n2)cc1 | -6% |  | 
340 nM | CCCCc1nc2ccc(C)c(C(=O)O)c2n1Cc1ccc(-c2ccccc2-c2nn[nH]n2)cc1 | 40% |  | 
> 10000 nM | CCCCc1nc2c(C(=O)O)cccc2n1Cc1ccc(-c2ccccc2-c2nn[nH]n2)cc1 |  |  | inhibition in vivo at 10 mg/kg [8]: 19%
1100 nM | CCCCc1nc2ccc(OC)cc2n1Cc1ccc(-c2ccccc2-c2nn[nH]n2)cc1 |  |  | inhibition in vivo at 100 mg/kg [6]: 5%; inhibition in vivo at 10 mg/kg [5]: 77%
3100 nM | CCCCc1nc2ccc(Cl)cc2n1Cc1ccc(-c2ccccc2-c2nn[nH]n2)cc1 |  | 18% | inhibition in vivo at 10 mg/kg [5]: 23%
910 nM | CCCCc1nc2cc(OC)ccc2n1Cc1ccc(-c2ccccc2-c2nn[nH]n2)cc1 |  |  | inhibition in vivo at 100 mg/kg [6]: 84%; inhibition in vivo at 10 mg/kg [5]: 60%
600 nM | CCCCc1nc2cccc(COC)c2n1Cc1ccc(-c2ccccc2-c2nn[nH]n2)cc1 | 54% |  | 
870 nM | CCCCc1nc2cc(C)cc(C(=O)OC)c2n1Cc1ccc(-c2ccccc2-c2nn[nH]n2)cc1 | 41% |  | 
1400 nM | CCCCc1nc2cccc(C(=O)OCC)c2n1Cc1ccc(-c2ccccc2-c2nn[nH]n2)cc1 | 51% |  | 
250 nM | CCCCc1nc2cccc(CC(=O)OCC)c2n1Cc1ccc(-c2ccccc2-c2nn[nH]n2)cc1 | 24% | 82% | 
 | CCCCc1nc2cc(Cl)cc(C(=O)O)c2n1Cc1ccc(-c2ccccc2-c2nn[nH]n2)cc1 | 23% |  | 
